Assay [1] concerns the target T1, Cannabinoid receptor 2 (Homo sapiens, UniProt P34972). Description: Agonist activity at human CB2 receptor expressed in CHO cells assessed as inhibition of forskolin-induced cAMP release. In kind it is functional, cell-based. The method in brief:
(§1)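 CHO cells stably expressing human CB2, 5000 cells/well, incubated overnight at 37 °C. Compounds added in stimulation buffer with 1 mM IBMX, 0.25% BSA and forskolin, 30 min at 37 °C. cAMP read after lysis with a commercial kit. 100% is set by forskolin-stimulated cAMP versus the level under 200 nM CP-55940. Efficacy is relative to CP-55940, which is run twice per plate. EC50 from a four-parameter logistic fit. Each compound tested in triplicate, at least three times; mean reported.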

Assay [2] deals with T1, Cannabinoid receptor 2. The assay can be described thus: Agonist activity at human CB2 receptor expressed in CHO cells assessed as inhibition of forskolin-induced cAMP release relative to CP-55940. Type of assay: functional, cell-based. The method in brief:
as §1

The species entered for assay [3] is Homo sapiens. Description: Selectivity ratio of EC50 for human CB1 receptor to EC50 for human CB2 receptor. The method in brief:
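Inhibition is normalised to 200 nM CP-55940. EC50 from a four-parameter logistic fit. Each compound tested in triplicate, at least three times.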

The target in assay [4] is T1, Cannabinoid receptor 2. Description: Displacement of [3H]CP-55940 form human CB2 receptor transfected in HEK cells. In kind it is cell-based, HEK293. The method in brief: (§2)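 Compounds tested at 1×10^-5 to 1×10^-10 M. Competition with [³H]-CP55940 or [³H]-Win55212 at 4 nM final. IC50 is 50% inhibition of specific binding, from a four-parameter logistic fit.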
In assay [5] the test system is Mus musculus. The assay can be described thus: Antiinflammatory activity in BALB/c mouse assessed as inhibition of zymosan-induced paw edema at 30 mg/kg, po administered 60 mins before zymosan challenge measured after 3 hrs relative to control. In kind it is functional. Also noted: scale not given: the % may be the effect or the level left. The method in brief: (§3)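 Male Balb/c mice, 6–10 weeks old. Compound given orally in 95% PEG400/5% Tween 80 about 60 min before 0.5% zymosan in 0.9% saline, injected dorsal metatarsally into each hind paw. Paw volume measured by water plethysmometry before challenge and 3 h after. Inhibition of swelling is relative to vehicle-dosed mice, six per group.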

In assay [6] the target is T1, Cannabinoid receptor 2. The assay can be described thus: Displacement of [3H]Win55212 form human CB2 receptor transfected in HEK cells. Type of assay: cell-based, HEK293. Summed up:
as §2

Assay [7] has as its system Mus musculus. The assay can be described thus: Antiinflammatory activity in BALB/c mouse assessed as inhibition of zymosan-induced paw edema at 100 mg/kg, po administered 60 mins before zymosan challenge measured after 3 hrs relative to control. In kind it is functional. Also noted: scale not given: the % may be the effect or the level left. Summed up:
as §3

For assay [8], the target named is T1, Cannabinoid receptor 2. The assay can be described thus: Inverse agonist activity at human CB2 receptor expressed in CHO cells assessed as change in forskolin-induced cAMP release. In kind it is functional, cell-based. Conditions: filed as inverse agonist. The method in brief:
as §1

Assay [9] deals with T1, Cannabinoid receptor 2. Description: Displacement of [3H]CP-55940 form human CB2 receptor transfected in HEK cells at 50 nM. The following applies: HEK293. In kind it is cell-based.

Structures are written as SMILES. pEC50, pKi: −log10 of the molar value. Active and inactive are the calls of the source. The rule behind the calls is not given here.

T1 sequence (P34972 whole entry): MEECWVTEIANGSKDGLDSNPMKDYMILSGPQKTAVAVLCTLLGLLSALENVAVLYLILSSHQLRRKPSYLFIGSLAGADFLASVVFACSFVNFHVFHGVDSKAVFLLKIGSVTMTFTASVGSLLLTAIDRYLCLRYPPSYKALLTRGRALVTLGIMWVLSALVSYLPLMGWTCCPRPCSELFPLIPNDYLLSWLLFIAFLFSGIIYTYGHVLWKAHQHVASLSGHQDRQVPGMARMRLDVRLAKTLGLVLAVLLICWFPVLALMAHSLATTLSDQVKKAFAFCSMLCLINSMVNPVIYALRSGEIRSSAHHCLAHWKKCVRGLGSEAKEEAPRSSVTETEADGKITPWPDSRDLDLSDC

With `Fc1ccc(Nc2ccc(CN3CCO[C@@H](c4ccccc4)C3)cn2)cc1`, the negative logarithm of the EC50 (pEC50) in assay [1] is 7.46. Also, the Efficacy in assay [2] was found to be 70%.
The matching figures for `c1ccc(Oc2ccc(CN3CCO[C@@H](c4ccccc4)C3)cc2)cc1`: 4.82 and 100%.
`Clc1ccccc1Nc1ccc(CN2CCO[C@@H](c3ccccc3)C2)cn1`: the pEC50 in [1] is 7.52. The Efficacy in assay [2] worked out at 80%. In assay [3], the Ratio EC50 came to 250.
As to `Clc1cccc(-c2ccc(CN3CCO[C@@H](c4ccccc4)C3)cc2)c1Cl`, the pKi in assay [4] was 6.51; in [6], 6.98. Also, in [1], the pEC50 is 8.22. Also, the Activity in assay [5] amounted to 54%. Also, in assay [2], the Efficacy amounted to 77%. Besides, the Ratio EC50 in assay [3] was 960.
Turning to `Clc1cccc(Nc2ccc(CN3CCO[C@@H](c4ccccc4)C3)cn2)c1Cl`, in [1], the pEC50 is 5.80. In assay [2], the Efficacy worked out at 70%. Also, the Ratio EC50 in assay [3] is above 10.
The like results for `Clc1ccccc1-c1ccc(CN2CCO[C@@H](c3ccccc3)C2)cc1` were, in that order, 7.60, 51% and 306.
The matching figures for `Clc1ccc(Nc2ccc(CN3CCO[C@@H](c4ccccc4)C3)cn2)cc1`: 7.52, 80% and above 670.
As to `Clc1ccc(Nc2ccc(CN3CCO[C@@H](c4ccccc4)C3)cn2)c(Cl)c1`, the pKi was below 5.00 in [4] and 5.58 in assay [6]. Besides, the pEC50 in [1] is 8.00. Moreover, the Activity in [7] turned out to be 85%. Moreover, in assay [2], the Efficacy amounted to 100%. Besides, the Ratio EC50 in assay [3] is above 2000.
For `COc1ccc(Nc2ccc(CN3CCO[C@@H](c4ccccc4)C3)cn2)cc1`, in [1], the pEC50 was 7.19. In addition, the Efficacy in assay [2] worked out at 90%. In assay [3], the Ratio EC50 was above 310.
The like results for `FC(F)(F)c1ccccc1-c1ccc(CN2CCCC(c3ccccc3)C2)cc1` (racemic) were, in that order, 7.52, 57% and 195.
The matching figures for `FC(F)(F)c1ccccc1-c1ccc(CN2CCO[C@@H](c3ccccc3)C2)cc1`: 7.40, 50% and 250.
On to `O=C(NCC1CCOCC1)c1cnc(Nc2ccc(Cl)cc2Cl)nc1C(F)(F)F` [GW842166X], for which the negative-log Ki (pKi) was below 5.30 in assay [4] and below 5.00 in [6]. Besides, in assay [1], the pEC50 was 6.46. Further, in assay [2], the Efficacy amounted to 90%. Besides, in [3], the Ratio EC50 is above 60.
Regarding `Cc1ccc(Cl)c(-c2ccc(CN3CCO[C@@H](c4ccccc4)C3)cc2)c1`, in assay [1], the negative logarithm of the EC50 (pEC50) is 8.52. In addition, the Efficacy in [2] worked out at 73%. For the same compound, in assay [3], the Ratio EC50 was found to be 781.
The like results for `Clc1ccc(Nc2ccc(CN3CCO[C@@H](c4ccccc4)C3)cn2)cc1Cl` were, in that order, 7.30, 80% and above 400.
The matching figures for `c1ccc(Nc2ccc(CN3CCO[C@@H](c4ccccc4)C3)cc2)cc1`: 6.21, 60% and above 30.
The matching figures for `Clc1cccc(Nc2ccc(CN3CCO[C@@H](c4ccccc4)C3)cn2)c1`: 6.70, 80% and above 100.
In the case of `FC(F)(F)c1ccccc1-c1ccc(CN2CCO[C@H](c3ccccc3)C2)cc1`, the Activity entry in assay [8] is on record as “Inverse agonist”.
For `CN(Cc1ccc(-c2ccccc2C(F)(F)F)cc1)CC(O)c1ccccc1` (racemic), the negative logarithm of the EC50 (pEC50) in [1] is 8.70. The outcome in assay [9] was Active. Besides, in assay [2], the Efficacy was 95%. For the same compound, the Ratio EC50 in [3] stood at 120.
As for `Cc1ccc(Nc2ccc(CN3CCO[C@@H](c4ccccc4)C3)cn2)cc1`, the pEC50 in assay [1] is 7.00. In addition, the Efficacy in assay [2] was 80%. In assay [3], the Ratio EC50 is above 200.
`CN(C)c1ccc(Nc2ccc(CN3CCO[C@@H](c4ccccc4)C3)cn2)cc1`: the pEC50 in assay [1] is below 4.70.
On to `FC(F)(F)c1ccccc1-c1ccc(CN2CCOC(c3ccccc3)C2)cc1` (racemic), for which the negative logarithm of the EC50 (pEC50) in assay [1] is 6.48. For the same compound, the Efficacy in assay [2] was 50%. The Ratio EC50 in [3] was above 60.
`CC(C)c1ccc(Nc2ccc(CN3CCO[C@@H](c4ccccc4)C3)cn2)cc1`: the negative logarithm of the EC50 (pEC50) in assay [1] was below 4.70.
On the same count and under the same terms, under `c1ccc(-c2ccc(Nc3ccc(CN4CCO[C@@H](c5ccccc5)C4)cn3)cc2)cc1` stands below 4.70.
Consider `c1ccc(Nc2ccc(CN3CCO[C@@H](c4ccccc4)C3)cn2)cc1`, for which the pEC50 in [1] was 6.85. In addition, the Efficacy in assay [2] amounted to 70%. For the same compound, in [3], the Ratio EC50 is above 150.
The like results for `N#Cc1ccccc1-c1ccc(CN2CCO[C@@H](c3ccccc3)C2)cc1` were, in that order, 8.52, 56% and 715.
